According to ChEMBL document CHEMBL4842318, “A γ-lactam siderophore antibiotic effective against multidrug-resistant Pseudomonas aeruginosa, Klebsiella pneumoniae, and Acinetobacter spp” (Eur J Med Chem, 2021):

Columns and labels:
Acinetobacter baumannii [1] = assay: Antibacterial activity against carbapenem resistant Acinetobacter baumannii isolate PR-314 assessed as bacterial growth inhibition by microdilution method; assay type: functional
Summary of the method: (§1)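 Broth microdilution in Chelex-treated, iron-depleted cation-adjusted Mueller-Hinton broth, following the protocol used for siderophore-containing antibiotics; inoculum lowered to 6 × 10^4 cfu/mL; MIC read as growth inhibition, in μg/mL.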

Acinetobacter baumannii [2] = assay: Antibacterial activity against carbapenem resistant Acinetobacter baumannii isolate PR-319 assessed as bacterial growth inhibition by microdilution method; assay type: functional; summary of the method: as §1
Acinetobacter baumannii [3] = assay: Antibacterial activity against carbapenem resistant Acinetobacter baumannii isolate PR-342 assessed as bacterial growth inhibition by microdilution method; assay type: functional; summary of the method: as §1
Acinetobacter baumannii [4] = assay: Antibacterial activity against carbapenem resistant Acinetobacter baumannii isolate PR-380 assessed as bacterial growth inhibition by microdilution method; assay type: functional; summary of the method: as §1
Acinetobacter baumannii [5] = assay: Antibacterial activity against carbapenem resistant Acinetobacter baumannii isolate PR-384 assessed as bacterial growth inhibition by microdilution method; assay type: functional; summary of the method: as §1
[6] = Antibacterial activity against carbapenem susceptible Acinetobacter nosocomialis isolate PR-362 assessed as bacterial growth inhibition by microdilution method; assay type: functional
Summary of the method: (§2)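 Broth microdilution MIC in iron-depleted (Chelex resin-treated) cation-adjusted Mueller-Hinton broth, following the protocol used for siderophore-containing antibiotics. Inoculum was lowered to 6 × 10^4 cfu/mL.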

Acinetobacter baumannii [7] = assay: Antibacterial activity against carbapenem susceptible Acinetobacter baumannii isolate PR-464 assessed as bacterial growth inhibition by microdilution method; assay type: functional; summary of the method: as §2
Acinetobacter baumannii [8] = assay: Antibacterial activity against carbapenem resistant Acinetobacter baumannii isolate PR-342 assessed as inhibition of bacterial growth at 1:1 compound to sulbactam concentration by microdilution method; assay type: functional
Summary of the method: (§3)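 Iron-depleted (Chelex-treated) cation-adjusted Mueller-Hinton broth microdilution; inoculum 6 × 10^4 cfu/mL. Test agent and sulbactam mixed 1:1 by mass and serially 2-fold diluted together. MIC in μg/mL.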

Acinetobacter baumannii [9] = assay: Antibacterial activity against carbapenem resistant Acinetobacter baumannii isolate PR-399 assessed as inhibition of bacterial growth at 1:1 compound to sulbactam concentration by microdilution method; assay type: functional; summary of the method: as §3
Acinetobacter baumannii [10] = assay: Antibacterial activity against carbapenem resistant Acinetobacter baumannii isolate PR-459 assessed as inhibition of bacterial growth at 1:1 compound to sulbactam concentration by microdilution method; assay type: functional; summary of the method: as §3
[11] = Antibacterial activity against carbapenem susceptible Acinetobacter nosocomialis isolate PR-412 assessed as inhibition of bacterial growth at 1:1 compound to sulbactam concentration by microdilution method; assay type: functional; summary of the method: as §2
[12] = Antibacterial activity against carbapenem susceptible Acinetobacter nosocomialis isolate PR-491 assessed as inhibition of bacterial growth at 1:1 compound to sulbactam concentration by microdilution method; assay type: functional
Summary of the method: (§4)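 Broth microdilution MIC in Chelex-treated, iron-depleted cation-adjusted Mueller-Hinton broth, inoculum 6 × 10^4 cfu/mL. Compound and sulbactam combined 1:1 by mass in a 2-fold dilution series.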

Acinetobacter baumannii [13] = assay: Antibacterial activity against carbapenem susceptible Acinetobacter baumannii isolate PR-478 assessed as inhibition of bacterial growth at 1:1 compound to sulbactam concentration by microdilution method; assay type: functional; summary of the method: as §4
Acinetobacter baumannii [14] = assay: Antibacterial activity against carbapenem resistant Acinetobacter baumannii isolate PR-342 assessed as inhibition of bacterial growth in presence of 20 ug/ml sulbactam by microdilution method; assay type: functional; details: dose 20 µg/ml
Acinetobacter baumannii [15] = assay: Antibacterial activity against carbapenem resistant Acinetobacter baumannii isolate PR-345 assessed as inhibition of bacterial growth in presence of 20 ug/ml sulbactam by microdilution method; assay type: functional; details: dose 20 µg/ml
Acinetobacter baumannii [16] = assay: Antibacterial activity against carbapenem resistant Acinetobacter baumannii isolate PR-351 assessed as inhibition of bacterial growth in presence of 20 ug/ml sulbactam by microdilution method; assay type: functional; details: dose 20 µg/ml
Acinetobacter baumannii [17] = assay: Antibacterial activity against carbapenem resistant Acinetobacter baumannii isolate PR-380 assessed as inhibition of bacterial growth in presence of 20 ug/ml sulbactam by microdilution method; assay type: functional; details: dose 20 µg/ml
Acinetobacter baumannii [18] = assay: Antibacterial activity against carbapenem resistant Acinetobacter baumannii isolate PR-384 assessed as inhibition of bacterial growth in presence of 20 ug/ml sulbactam by microdilution method; assay type: functional; details: dose 20 µg/ml
Acinetobacter baumannii [19] = assay: Antibacterial activity against carbapenem resistant Acinetobacter baumannii isolate PR-401 assessed as inhibition of bacterial growth in presence of 20 ug/ml sulbactam by microdilution method; assay type: functional; details: dose 20 µg/ml
Acinetobacter baumannii [20] = assay: Antibacterial activity against carbapenem resistant Acinetobacter baumannii isolate PR-423 assessed as inhibition of bacterial growth in presence of 20 ug/ml sulbactam by microdilution method; assay type: functional; details: dose 20 µg/ml
Acinetobacter baumannii [21] = assay: Antibacterial activity against carbapenem resistant Acinetobacter baumannii isolate PR-459 assessed as inhibition of bacterial growth in presence of 20 ug/ml sulbactam by microdilution method; assay type: functional; details: dose 20 µg/ml
[22] = Antibacterial activity against carbapenem susceptible Acinetobacter nosocomialis isolate PR-491 assessed as inhibition of bacterial growth in presence of 20 ug/ml sulbactam by microdilution method; assay type: functional; details: dose 20 µg/ml
Summary of the method: (§5)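 MIC by broth microdilution using iron-depleted (Chelex-treated) cation-adjusted Mueller-Hinton broth and 6 × 10^4 cfu/mL inoculum. Compound serially diluted with sulbactam held constant at 20 μg/mL.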

Acinetobacter baumannii [23] = assay: Antibacterial activity against carbapenem susceptible Acinetobacter baumannii isolate PR-452 assessed as inhibition of bacterial growth in presence of 20 ug/ml sulbactam by microdilution method; assay type: functional; details: dose 20 µg/ml; summary of the method: as §5
Acinetobacter baumannii [24] = assay: Antibacterial activity against carbapenem susceptible Acinetobacter baumannii isolate PR-464 assessed as inhibition of bacterial growth in presence of 20 ug/ml sulbactam by microdilution method; assay type: functional; details: dose 20 µg/ml; summary of the method: as §5
[25] = Permeability in human Caco-2 cells; assay type: ADME, cell-based
Pseudomonas aeruginosa [26] = assay: Antibacterial activity against Pseudomonas aeruginosa isolate PR-564 leucine at 533 residue assessed as inhibition of bacterial growth by microdilution method; assay type: functional; summary of the method: as §1
Pseudomonas aeruginosa [27] = assay: Antibacterial activity against wild type Pseudomonas aeruginosa isolate PR-651 leucine at 533 residue assessed as inhibition of bacterial growth by microdilution method; assay type: functional; summary of the method: as §2
Pseudomonas aeruginosa [28] = assay: Antibacterial activity against wild type Pseudomonas aeruginosa isolate PR-673 leucine at 533 residue assessed as inhibition of bacterial growth by microdilution method; assay type: functional; summary of the method: as §2
Pseudomonas aeruginosa [29] = assay: Antibacterial activity against wild type Pseudomonas aeruginosa isolate PR-680 leucine at 533 residue assessed as inhibition of bacterial growth by microdilution method; assay type: functional; summary of the method: as §2
Pseudomonas aeruginosa [30] = assay: Antibacterial activity against wild type Pseudomonas aeruginosa isolate PR-688 leucine at 533 residue assessed as inhibition of bacterial growth by microdilution method; assay type: functional; summary of the method: as §2
[31] = Substrate activity at NDM1 (unknown origin) assessed as ratio of Kcat to Km by measuring hydrolysis by spectrophotometry; assay type: ADME
Summary of the method: (§6)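 Substrate hydrolysis (600 μM start) followed at 336 nm (Δε336 = −4362 M−1 cm−1, 0.2 cm cuvette) to completion; velocities over 10 s intervals along progress curve; Km, Vmax from double reciprocal plot, kcat = Vmax/[E].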

[32] = Substrate activity at VIM-2 (unknown origin) assessed as ratio of Kcat to Km by measuring hydrolysis by spectrophotometry; assay type: ADME; summary of the method: as §6
[33] = Substrate activity at IMP-1 (unknown origin) assessed as Kcat by measuring hydrolysis by spectrophotometry; assay type: ADME; summary of the method: as §6
[34] = Substrate activity at IMP-1 (unknown origin) assessed as ratio of Kcat to Km by measuring hydrolysis by spectrophotometry; assay type: ADME; summary of the method: as §6
[35] = Substrate activity at OXA-23 (unknown origin) assessed as Kcat by measuring hydrolysis by spectrophotometry; assay type: ADME
Acinetobacter baumannii [36] = assay: Antibacterial activity against carbapenem susceptible Acinetobacter baumannii isolate PR-340 assessed as inhibition of bacterial growth at 1:1 compound to sulbactam concentration by microdilution method

CC(C)(O/N=C(\C(=O)N[C@H]1CN2CC(C(=O)NCCN3C(=O)c4cc(O)c(O)cc4C3=O)=C(C(=O)O)N2C1=O)c1nc(N)sc1Cl)C(=O)O
MIC (Acinetobacter baumannii [1]): > 16 µg/mL | MIC (Acinetobacter baumannii [2]): > 16 µg/mL | MIC (Acinetobacter baumannii [3]): 16 µg/mL | MIC (Acinetobacter baumannii [4]): > 16 µg/mL | MIC (Acinetobacter baumannii [5]): > 16 µg/mL | MIC [6]: > 16 µg/mL | MIC (Acinetobacter baumannii [7]): > 16 µg/mL | MIC (Acinetobacter baumannii [8]): > 16 µg/mL | MIC (Acinetobacter baumannii [9]): 16 µg/mL | MIC (Acinetobacter baumannii [10]): 8 µg/mL | MIC [11]: 1 µg/mL | MIC [12]: 0.5 µg/mL | MIC (Acinetobacter baumannii [13]): 1 µg/mL | MIC (Acinetobacter baumannii [14]): > 16 µg/mL | MIC (Acinetobacter baumannii [15]): ≤ 0.25 µg/mL | MIC (Acinetobacter baumannii [16]): ≤ 0.25 µg/mL | MIC (Acinetobacter baumannii [17]): ≤ 0.25 µg/mL | MIC (Acinetobacter baumannii [18]): > 16 µg/mL | MIC (Acinetobacter baumannii [19]): ≤ 0.25 µg/mL | MIC (Acinetobacter baumannii [20]): ≤ 0.25 µg/mL | MIC (Acinetobacter baumannii [21]): 4 µg/mL | MIC [22]: ≤ 0.25 µg/mL | MIC (Acinetobacter baumannii [23]): ≤ 0.25 µg/mL | MIC (Acinetobacter baumannii [24]): ≤ 0.25 µg/mL | permeability [25]: Impermeable | MIC (Pseudomonas aeruginosa [26]): > 16 µg/mL | MIC (Pseudomonas aeruginosa [27]): > 16 µg/mL | MIC (Pseudomonas aeruginosa [28]): > 16 µg/mL | MIC (Pseudomonas aeruginosa [29]): > 16 µg/mL | MIC (Pseudomonas aeruginosa [30]): > 16 µg/mL | Kcat/Km [31]: 20000 M⁻¹ s⁻¹ | Kcat/Km [32]: 12000 M⁻¹ s⁻¹ | Kcat [33]: 5 s⁻¹ | Kcat/Km [34]: 3000 M⁻¹ s⁻¹ | Kcat [35]: Nottraceable | MIC (Acinetobacter baumannii [36]): 1 µg/mL
